Assay [1] addresses T1, Sulfonylurea receptor 2, Kir6.2 (Homo sapiens) (UniProt Q14654+O60706). Briefly: Ability to open human urinary bladder Kir6.2 containing SUR2B in Ltk cells by FLIPR assay relative to P1075. The class given is functional, cell-based. A digest of the protocol:
(§1)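 Ltk- cells stably transfected with the Kir6.2/SUR2B exon 17- splice variant. Membrane potential was followed with DiBAC dye in a 96-well cell-based kinetic fluorescence (FLIPR) assay. The highest concentration tested was 10 µM. Each compound's maximal fluorescence response was expressed as % of the response to the reference opener.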

The target of assay [2] is Sulfonylurea receptor 2, Kir6.2 (Homo sapiens, UniProt O60706+Q14654). Briefly: Ability to open human urinary bladder Kir6.2 channel containing SUR2B in Ltk cells by FLIPR assay. It counts as functional, cell-based. Put shortly:
as §1

In assay [3] the target is T1, Sulfonylurea receptor 2, Kir6.2 (Homo sapiens). Description: Activity against pig bladder KATP channel opening assessed as ability to relax field-stimulated pig detrusor relative to P1075. It counts as functional. To be noted: Sus scrofa; target entry is the homologue from another species.

Sequence of Sulfonylurea receptor 2, Kir6.2 (Q14654 whole entry): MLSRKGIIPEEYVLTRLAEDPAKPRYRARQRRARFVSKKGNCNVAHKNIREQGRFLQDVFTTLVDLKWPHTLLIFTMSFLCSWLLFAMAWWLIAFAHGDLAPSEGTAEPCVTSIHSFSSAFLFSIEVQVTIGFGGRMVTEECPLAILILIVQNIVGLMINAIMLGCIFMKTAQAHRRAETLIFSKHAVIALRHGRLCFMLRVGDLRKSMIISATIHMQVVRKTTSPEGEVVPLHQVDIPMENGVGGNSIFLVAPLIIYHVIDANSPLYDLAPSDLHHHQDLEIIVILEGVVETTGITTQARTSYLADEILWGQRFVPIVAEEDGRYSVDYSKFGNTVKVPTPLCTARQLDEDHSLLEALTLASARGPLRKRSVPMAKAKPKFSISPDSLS
Sequence of Sulfonylurea receptor 2, Kir6.2 (O60706 whole entry): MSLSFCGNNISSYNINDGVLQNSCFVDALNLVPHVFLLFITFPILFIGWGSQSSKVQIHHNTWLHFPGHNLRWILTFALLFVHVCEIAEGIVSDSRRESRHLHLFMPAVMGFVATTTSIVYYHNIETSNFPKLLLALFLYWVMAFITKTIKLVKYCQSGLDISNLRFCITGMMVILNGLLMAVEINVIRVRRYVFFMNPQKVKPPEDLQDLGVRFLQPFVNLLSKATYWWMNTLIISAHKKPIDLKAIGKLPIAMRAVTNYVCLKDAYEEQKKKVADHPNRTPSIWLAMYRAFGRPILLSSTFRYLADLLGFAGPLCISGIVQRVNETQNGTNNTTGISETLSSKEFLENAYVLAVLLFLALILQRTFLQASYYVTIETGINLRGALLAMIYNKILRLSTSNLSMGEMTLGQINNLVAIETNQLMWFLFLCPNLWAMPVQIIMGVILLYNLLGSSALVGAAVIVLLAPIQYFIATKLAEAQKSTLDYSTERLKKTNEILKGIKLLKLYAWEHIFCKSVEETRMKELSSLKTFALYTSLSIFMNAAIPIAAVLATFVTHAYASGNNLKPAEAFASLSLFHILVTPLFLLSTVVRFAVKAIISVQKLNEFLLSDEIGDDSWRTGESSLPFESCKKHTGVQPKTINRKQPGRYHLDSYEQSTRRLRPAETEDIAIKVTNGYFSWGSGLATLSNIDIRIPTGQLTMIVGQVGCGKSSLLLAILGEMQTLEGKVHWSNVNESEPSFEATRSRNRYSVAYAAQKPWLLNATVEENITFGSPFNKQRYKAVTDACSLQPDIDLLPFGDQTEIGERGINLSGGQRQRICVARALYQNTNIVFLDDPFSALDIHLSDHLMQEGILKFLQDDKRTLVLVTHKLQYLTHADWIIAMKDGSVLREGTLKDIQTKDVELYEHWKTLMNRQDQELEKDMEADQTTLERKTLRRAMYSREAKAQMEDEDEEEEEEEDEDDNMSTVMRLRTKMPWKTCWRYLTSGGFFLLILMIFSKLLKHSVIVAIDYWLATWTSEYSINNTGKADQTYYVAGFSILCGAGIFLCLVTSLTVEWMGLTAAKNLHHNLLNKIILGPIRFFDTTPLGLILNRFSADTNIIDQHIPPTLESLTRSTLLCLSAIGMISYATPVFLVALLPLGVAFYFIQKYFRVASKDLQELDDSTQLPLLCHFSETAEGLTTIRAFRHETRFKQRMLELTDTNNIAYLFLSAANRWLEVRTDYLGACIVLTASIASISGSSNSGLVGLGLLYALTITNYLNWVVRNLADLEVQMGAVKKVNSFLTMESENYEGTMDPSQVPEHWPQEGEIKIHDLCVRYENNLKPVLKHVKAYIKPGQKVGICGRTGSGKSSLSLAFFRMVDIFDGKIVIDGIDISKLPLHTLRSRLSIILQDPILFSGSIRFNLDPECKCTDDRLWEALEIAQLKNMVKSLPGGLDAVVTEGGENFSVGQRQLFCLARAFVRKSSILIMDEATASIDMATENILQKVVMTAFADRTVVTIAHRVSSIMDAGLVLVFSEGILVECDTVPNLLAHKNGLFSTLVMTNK

Take `CC[C@@H]1OC(O)=C2C1=NC1=C(C(=O)OCC1)[C@H]2c1ccc(F)c(Br)c1`: the Efficacy in assay [1] stood at 71%. Moreover, the EC50 in assay [2] was 324 nM. Consider `CC1(C)OCC2=C(C1=O)C(c1ccc(F)c(Br)c1)C1=C(O)C(C)(C)OCC1=N2` (centres undefined), for which the Efficacy in assay [1] was 61%. It took 3890 nM to reach a half-maximal effect in assay [2] (EC50).

Molecule `CCC1(CC)OCC2=NC3=C(C(=O)COC3)C(c3ccc(F)c(Br)c3)C2=C1O` (centres undefined) came in with an Efficacy in assay [1] of 42%. The molecule also had an EC50 in assay [2] of 13800 nM. In assay [1], `CC1(C)OCC2=NC3=C(C(=O)COC3)C(c3ccc(F)c(Br)c3)C2=C1O` (centres undefined) yielded an Efficacy of 96%. The molecule further gave an EC50 in assay [2] of 17 nM. With `CC1(C)OCC(=O)C2=C1N=C1COC(O)=C1C2c1ccc(F)c(Br)c1` (centres undefined), the Efficacy in assay [1] came to 73%. The molecule also gave an EC50 in assay [2] of 120 nM. For `CC1(C)OC(O)=C2C1=NC1=C(C(=O)COC1)C2c1ccc(F)c(Br)c1` (centres undefined) the same measures were 77% and 26.9 nM. Consider `O=C1CCCC2=C1[C@H](c1ccc(F)c(Br)c1)C1=C(CCS1(=O)=O)N2`, for which the Efficacy in assay [1] was 90%. The molecule further showed an EC50 in assay [2] of 158 nM. As to `CC[C@H]1OC(O)=C2C1=NC1=C(C(=O)CSC1)[C@H]2c1ccc(F)c(Br)c1`, the Efficacy in assay [3] came to 38%. For the molecule `CC[C@H]1OCC2=C(C1=O)[C@@H](c1ccc(F)c(Br)c1)C1=C(O)OCC1=N2` (racemic), the Efficacy in assay [1] came out at 97%. Moreover, in assay [2], the EC50 was 1020 nM.

`CC[C@@H]1CC(O)=C2C1=NC1=C(C(=O)COC1)[C@H]2c1ccc(F)c(Br)c1` (relative stereo) showed an Efficacy in assay [1] of 88%. This molecule also showed an EC50 in assay [2] of 1.17 nM.

Regarding `CC[C@H]1OC(O)=C2C1=NC1=C(C(=O)OCC1)[C@H]2c1ccc(F)c(Br)c1` (relative stereo), the Efficacy in assay [1] is 54%. Besides, the EC50 in assay [2] is 5010 nM. On to `CC[C@@H]1OC(O)=C2C1=NC1=C(C(=O)CSC1)[C@H]2c1ccc(F)c(Br)c1` (relative stereo), for which the Efficacy in assay [1] came out at 74%. This molecule also had an EC50 in assay [2] of 155 nM. For `C[C@@H]1C2=C(C(=O)N1C)[C@H](c1ccc(F)c(Br)c1)C1=C(O)COCC1=N2` (relative stereo) the same measures were 92% and 316 nM. `CC[C@H]1OCC(=O)C2=C1N=C1COC(O)=C1[C@@H]2c1ccc(F)c(Br)c1` (relative stereo) came in with an Efficacy in assay [1] of 90%. The molecule further showed an EC50 in assay [2] of 18.2 nM. For `C[C@H]1C2=C(C(=O)N1C)[C@H](c1ccc(F)c(Br)c1)C1=C(COCC1=O)N2` (relative stereo) the same measures were 102% and 2.75 nM.

Regarding `CC[C@@H]1OC(O)=C2C1=NC1=C(C(=O)OC1)[C@H]2c1ccc(F)c(Br)c1` (relative stereo), in assay [1], the Efficacy was 94%. In assay [2], this molecule gave an EC50 of 6.03 nM. For `CC[C@@H]1OCC(=O)C2=C1N=C1COC(O)=C1[C@@H]2c1ccc(F)c(Br)c1` (relative stereo) the same measures were 74% and 933 nM. For `CC[C@@H]1OC(O)=C2C1=NC1=C(C(=O)C(C)(C)OC1)[C@H]2c1ccc(F)c(Br)c1` (relative stereo), in that order: 105% and 14.5 nM. For `C[C@@H]1OC(=O)C2=C1NC1=C([C@H]2c2ccc(F)c(Br)c2)S(=O)(=O)CC1` (relative stereo) the same measures were 93% and 135 nM. `C[C@H]1OC(=O)C2=C1NC1=C([C@H]2c2ccc(F)c(Br)c2)S(=O)(=O)CC1` (relative stereo) gave an Efficacy in assay [1] of 86%. The molecule further gave an EC50 in assay [2] of 407 nM. For `C[C@H]1OC(=O)C2=C1NC1=C([C@H]2c2ccc(F)c(Br)c2)S(=O)(=O)CCC1` (relative stereo), in that order: 99% and 224 nM. For `C[C@@H]1OC(=O)C2=C1NC1=C([C@H]2c2ccc(F)c(Br)c2)S(=O)(=O)CCC1` (relative stereo) the same measures were 102% and 56.2 nM. For `C[C@@H]1OCC(=O)C2=C1N=C1COC(O)=C1[C@@H]2c1ccc(F)c(Br)c1` (relative stereo) the same measures were 73% and 102 nM. In turn, `CCCC[C@@H]1OC(O)=C2C1=NC1=C(C(=O)COC1)[C@H]2c1ccc(F)c(Br)c1` (relative stereo) displayed an Efficacy in assay [1] of 67%. The EC50 in assay [2] was 29.5 nM. With `COC[C@@H]1OC(O)=C2C1=NC1=C(C(=O)COC1)[C@H]2c1ccc(F)c(Br)c1` (relative stereo), the Efficacy in assay [1] was determined as 100%. The molecule further gave an EC50 in assay [2] of 9.77 nM. For `CC[C@H]1OC(O)=C2C1=NC1=C(C(=O)CCC1)[C@H]2c1ccc(F)c(Br)c1` (relative stereo) the same measures were 83% and 251 nM. For `CC[C@@H]1OC(O)=C2C1=NC1=C(C(=O)COC1(C)C)[C@H]2c1ccc(F)c(Br)c1` (relative stereo), in that order: 59% and 1740 nM. For `CC[C@@H]1OC(O)=C2C1=NC1=C(C(=O)CCC1)[C@H]2c1ccc(F)c(Br)c1` (relative stereo) the same measures were 87% and 56.2 nM.

In assay [1], `C[C@H]1OCC(=O)C2=C1N=C1COC(O)=C1[C@@H]2c1ccc(F)c(Br)c1` (relative stereo) showed an Efficacy of 96%. In assay [2], the EC50 was 1.82 nM. In turn, `CC[C@H]1OC(O)=C2C1=NC1=C(C(=O)OC1)[C@H]2c1ccc(F)c(Br)c1` (relative stereo) showed an Efficacy in assay [1] of 74%. The molecule also gave an EC50 in assay [2] of 72.4 nM.

For the molecule `CC[C@@H]1OCC2=C(C1=O)[C@@H](c1ccc(F)c(Br)c1)C1=C(O)OCC1=N2` (stereo in doubt; 10a), the figures for the Efficacy in assay [1] and in assay [3] were 83% and 86%, respectively. For `CC[C@@H]1OCC2=C(C1=O)[C@@H](c1ccc(F)c(Br)c1)C1=C(O)OCC1=N2` (stereo in doubt; 10b) the same measures were 46% and 95%. For `C[C@@H]1OC(O)=C2C1=NC1=C(C(=O)COC1)[C@H]2c1ccc(F)c(Br)c1` (stereo in doubt; 17a) the same measures were 105% and 97%. For `CC[C@H]1OC(O)=C2C1=NC1=C(C(=O)COC1)[C@H]2c1ccc(F)c(Br)c1` (stereo in doubt; 21a), in that order: 54% and 94%.

Regarding `CC(C)C[C@H]1OC(O)=C2C1=NC1=C(C(=O)COC1)[C@H]2c1ccc(F)c(Br)c1` (stereo in doubt; 31b), the Efficacy in assay [1] worked out at 59%; in assay [3], 35%. On to `CCC[C@H]1OC(O)=C2C1=NC1=C(C(=O)COC1)[C@H]2c1ccc(Cl)c(Br)c1` (stereo in doubt; 43b), for which, in assay [1], the Efficacy came out at 99%. Still for that read-out and setting: the same measure for `CCC[C@H]1OC(O)=C2C1=NC1=C(C(=O)COC1)[C@H]2c1ccc(Br)c(Cl)c1` (stereo in doubt; 44a): 121%; for `CCC[C@H]1OC(O)=C2C1=NC1=C(C(=O)COC1)[C@H]2c1ccc(Br)c(Cl)c1` (stereo in doubt; 44b): 92%. Still for that read-out and setting: the same measure for `CCC[C@H]1OC(O)=C2C1=NC1=C(C(=O)COC1)[C@H]2c1ccc(Br)c(Br)c1` (stereo in doubt; 45a): 104%; for `CCC[C@H]1OC(O)=C2C1=NC1=C(C(=O)COC1)[C@H]2c1ccc(Br)c(Br)c1` (stereo in doubt; 45b): 108%; for `CCC[C@H]1OC(O)=C2C1=NC1=C(C(=O)COC1)[C@H]2c1ccc(C)c(Br)c1` (stereo in doubt; 46a): 81%. The same measure, in the same setting: the same measure for `CCC[C@H]1OC(O)=C2C1=NC1=C(C(=O)COC1)[C@H]2c1ccc(C)c(Br)c1` (stereo in doubt; 46b): 87%; for `CC[C@@H]1OCC(O)=C2C1=NC1=C(C(=O)COC1)[C@H]2c1ccc(F)c(Br)c1` (stereo in doubt; 70a): 87%. In turn, `CC[C@@H]1OCC(O)=C2C1=NC1=C(C(=O)COC1)[C@H]2c1ccc(F)c(Br)c1` (stereo in doubt; 70b) yielded an Efficacy in assay [1] of 94%.

`CC[C@H]1OCC(O)=C2C1=NC1=C(C(=O)COC1)[C@H]2c1ccc(F)c(Cl)c1` (stereo in doubt; 72a): in assay [1], the Efficacy was 66%. The molecule `CC[C@H]1OCC(O)=C2C1=NC1=C(C(=O)COC1)[C@H]2c1ccc(F)c(I)c1` (stereo in doubt; 73a) had an Efficacy in assay [1] of 69%.

In assay [1], `CC[C@H]1OCC(O)=C2C1=NC1=C(C(=O)COC1)[C@H]2c1ccc(F)c(I)c1` (stereo in doubt; 73b) yielded an Efficacy of 53%. With `CC[C@H]1OCC(O)=C2C1=NC1=C(C(=O)COC1)[C@H]2c1ccc(Cl)c(Cl)c1` (stereo in doubt; 74a), the Efficacy in assay [1] was determined as 118%.

Consider `CC[C@H]1OCC(O)=C2C1=NC1=C(C(=O)COC1)[C@H]2c1ccc(Cl)c(Br)c1` (stereo in doubt; 75a), for which the Efficacy in assay [1] turned out to be 89%. Molecule `CC[C@H]1OCC(O)=C2C1=NC1=C(C(=O)COC1)[C@H]2c1ccc(Cl)c(Br)c1` (stereo in doubt; 75b) yielded an Efficacy in assay [1] of 54%. On to `CC[C@H]1OCC(O)=C2C1=NC1=C(C(=O)COC1)[C@H]2c1ccc(Br)c(Cl)c1` (stereo in doubt; 76a), for which the Efficacy in assay [1] is 76%. In the case of `CC[C@H]1OCC(O)=C2C1=NC1=C(C(=O)COC1)[C@H]2c1ccc(Br)c(Br)c1` (stereo in doubt; 77a), the Efficacy in assay [1] stood at 120%. Still for that read-out and setting: the same measure for `CC[C@H]1OCC(O)=C2C1=NC1=C(C(=O)COC1)[C@H]2c1ccc(Br)c(Br)c1` (stereo in doubt; 77b): 104%. On the same count and under the same terms, the value for `CC[C@H]1OCC(O)=C2C1=NC1=C(C(=O)COC1)[C@H]2c1ccc(C)c(Br)c1` (stereo in doubt; 78a) was 94%; that for `CC[C@H]1OCC(O)=C2C1=NC1=C(C(=O)COC1)[C@H]2c1ccc(C)c(Br)c1` (stereo in doubt; 78b) was 56%.

Values taken from ChEMBL document CHEMBL1137338, “Effects of substitution on 9-(3-bromo-4-fluorophenyl)-5,9-dihydro-3H,4H-2,6-dioxa-4- azacyclopenta[b]naphthalene-1,8-dione, a dihydropyridine ATP-sensitive potassium channel opener” (J Med Chem, 2006).
